Experimental data from ChEMBL document CHEMBL1140069, “In vitro antifungal activity of polyfunctionalized 2-(hetero)arylquinolines prepared through imino Diels-Alder reactions” (2008).

Assays:
Format in all cases: functional
Cryptococcus neoformans [1] = experiment: Antimicrobial activity against Cryptococcus neoformans IM 983036 isolate at 12.5 ug/ml after 48 hrs
In short: (§1)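 Clinical Cryptococcus isolates kept on Sabouraud-dextrose agar slopes; inoculum 1–5 × 10³ CFU/mL. Quinoline DMSO stocks were diluted in RPMI-1640 to final 100–6.25 µg/mL, with DMSO ≤2%. An equal volume of inoculum was added (200 µL per well). Run in triplicate.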

Cryptococcus neoformans [2] = experiment: Antimicrobial activity against Cryptococcus neoformans IM 00319 isolate at 50 ug/ml after 48 hrs
In short: (§2)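 Percent growth inhibition in 96-well microplates. Compound stocks in DMSO (≤2%) were diluted in RPMI-1640 to final 100–6.25 µg/mL, and 100 µL inoculum was added (final 200 µL). Controls were a growth well (inoculum with matching DMSO, no compound) and a sterility well (no inoculum). Inhibition was calculated against growth and sterility wells.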

Cryptococcus neoformans [3] = experiment: Antimicrobial activity against Cryptococcus neoformans IM 031631 isolate at 6.25 ug/ml after 48 hrs; in short: as §2
Candida albicans [4] = experiment: Antimicrobial activity against Candida albicans ATCC 10231 at 6.25 ug/ml after 24 hrs; conditions: ATCC 10231, 24 h
In short: (§3)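 Growth-inhibition microplate test. Strains are grown on Sabouraud-chloramphenicol agar for 48 h at 30 °C, and inoculum is added to RPMI-1640 containing compound at a final 100–6.25, with DMSO ≤2%. Each strain has a growth control (same DMSO, no compound) and a sterility control.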

Candida albicans [5] = experiment: Antimicrobial activity against Candida albicans C130 isolate at 100 ug/ml after 24 hrs; in short: as §3
Cryptococcus neoformans [6] = experiment: Antimicrobial activity against Cryptococcus neoformans ATCC 32264 at 6.25 ug/ml after 48 hrs; conditions: ATCC 32264, 48 h; in short: as §2
Candida albicans [7] = experiment: Antimicrobial activity against Candida albicans C127 isolate at 25 ug/ml after 24 hrs; conditions: C127, 24 h; in short: as §3
Cryptococcus neoformans [8] = experiment: Antimicrobial activity against Cryptococcus neoformans IM 961951 isolate at 6.25 ug/ml after 48 hrs; in short: as §1
Cryptococcus neoformans [9] = experiment: Antimicrobial activity against Cryptococcus neoformans IM 00319 isolate at 6.25 ug/ml after 48 hrs; in short: as §2
Pichia kudriavzevii [10] = experiment: Antimicrobial activity against Candida krusei C117 isolate at 50 ug/ml after 24 hrs; in short: as §2
Cryptococcus neoformans [11] = experiment: Antimicrobial activity against Cryptococcus neoformans ATCC 32264 at 25 ug/ml after 48 hrs; conditions: ATCC 32264, 48 h; in short: as §2
Cryptococcus neoformans [12] = experiment: Antimicrobial activity against Cryptococcus neoformans IM 042074 isolate at 50 ug/ml after 48 hrs; in short: as §2
Candida tropicalis [13] = experiment: Antimicrobial activity against Candida tropicalis C131 isolate at 25 ug/ml after 24 hrs; in short: as §2
Nakaseomyces glabratus [14] = experiment: Antimicrobial activity against Candida glabrata C115 isolate at 25 ug/ml after 24 hrs; in short: as §2
Cryptococcus neoformans [15] = experiment: Antimicrobial activity against Cryptococcus neoformans IM 961951 isolate at 25 ug/ml after 48 hrs; in short: as §1
Cryptococcus neoformans [16] = experiment: Antimicrobial activity against Cryptococcus neoformans IM 052470 isolate at 25 ug/ml after 48 hrs; in short: as §2
Candida parapsilosis [17] = experiment: Antimicrobial activity against Candida parapsilosis C124 isolate at 6.25 ug/ml after 24 hrs; conditions: Lodderomyces parapsilosis; in short: as §2
Pichia kudriavzevii [18] = experiment: Antimicrobial activity against Candida krusei C117 isolate at 6.25 ug/ml after 24 hrs; in short: as §2
Candida parapsilosis [19] = experiment: Antimicrobial activity against Candida parapsilosis C124 isolate at 100 ug/ml after 24 hrs; conditions: Lodderomyces parapsilosis; in short: as §2
Candida albicans [20] = experiment: Antimicrobial activity against Candida albicans C126 isolate at 25 ug/ml after 24 hrs; in short: as §3
Cryptococcus neoformans [21] = experiment: Antimicrobial activity against Cryptococcus neoformans IM 972751 isolate at 6.25 ug/ml after 48 hrs; in short: as §1
Candida parapsilosis [22] = experiment: Antimicrobial activity against Candida parapsilosis C124 isolate at 12.5 ug/ml after 24 hrs; conditions: Lodderomyces parapsilosis; in short: as §2
Candida albicans [23] = experiment: Antimicrobial activity against Candida albicans ATCC 10231 at 50 ug/ml after 24 hrs; conditions: ATCC 10231, 24 h; in short: as §3
Candida albicans [24] = experiment: Antimicrobial activity against Candida albicans C129 isolate at 50 ug/ml after 24 hrs; in short: as §3
Candida albicans [25] = experiment: Antimicrobial activity against Candida albicans C130 isolate at 6.25 ug/ml after 24 hrs; in short: as §3
Cryptococcus neoformans [26] = experiment: Antimicrobial activity against Cryptococcus neoformans ATCC 32264 at 12.5 ug/ml after 48 hrs; conditions: ATCC 32264, 48 h; in short: as §2
Candida albicans [27] = experiment: Antimicrobial activity against Candida albicans C130 isolate at 25 ug/ml after 24 hrs; in short: as §3
Candida tropicalis [28] = experiment: Antimicrobial activity against Candida tropicalis C131 isolate at 50 ug/ml after 24 hrs; in short: as §2
Pichia kudriavzevii [29] = experiment: Antimicrobial activity against Candida krusei C117 isolate at 25 ug/ml after 24 hrs; in short: as §2
Cryptococcus neoformans [30] = experiment: Antimicrobial activity against Cryptococcus neoformans IM 042074 isolate at 6.25 ug/ml after 48 hrs; in short: as §2
Nakaseomyces glabratus [31] = experiment: Antimicrobial activity against Candida glabrata C115 isolate at 50 ug/ml after 24 hrs; in short: as §2
Cryptococcus neoformans [32] = experiment: Antimicrobial activity against Cryptococcus neoformans IM 983040 isolate at 6.25 ug/ml after 48 hrs; in short: as §1
Cryptococcus neoformans [33] = experiment: Antimicrobial activity against Cryptococcus neoformans IM 983040 isolate at 25 ug/ml after 48 hrs; in short: as §1
Cryptococcus neoformans [34] = experiment: Antimicrobial activity against Cryptococcus neoformans IM 961951 isolate at 100 ug/ml after 48 hrs; in short: as §2
Cryptococcus neoformans [35] = experiment: Antimicrobial activity against Cryptococcus neoformans IM 983040 isolate at 100 ug/ml after 48 hrs; in short: as §1
Cryptococcus neoformans [36] = experiment: Antimicrobial activity against Cryptococcus neoformans IM 983040 isolate at 50 ug/ml after 48 hrs; in short: as §1
Candida albicans [37] = experiment: Antimicrobial activity against Candida albicans C127 isolate at 12.5 ug/ml after 24 hrs; conditions: C127, 24 h; in short: as §3
Pichia kudriavzevii [38] = experiment: Antimicrobial activity against Candida krusei C117 isolate at 12.5 ug/ml after 24 hrs; in short: as §2
Cryptococcus neoformans [39] = experiment: Antimicrobial activity against Cryptococcus neoformans IM 983036 isolate at 6.25 ug/ml after 48 hrs; in short: as §1
Candida tropicalis [40] = experiment: Antimicrobial activity against Candida tropicalis C131 isolate at 100 ug/ml after 24 hrs; in short: as §2
Candida albicans [41] = experiment: Antimicrobial activity against Candida albicans C128 isolate at 100 ug/ml after 24 hrs; in short: as §3
Cryptococcus neoformans [42] = experiment: Antimicrobial activity against Cryptococcus neoformans IM 972724 isolate at 100 ug/ml after 48 hrs; in short: as §1
Cryptococcus neoformans [43] = experiment: Antimicrobial activity against Cryptococcus neoformans IM 042074 isolate at 12.5 ug/ml after 48 hrs; in short: as §2
Cryptococcus neoformans [44] = experiment: Antimicrobial activity against Cryptococcus neoformans ATCC 32264 at 100 ug/ml after 48 hrs; conditions: ATCC 32264, 48 h; in short: as §2
Candida albicans [45] = experiment: Antimicrobial activity against Candida albicans ATCC 10231 at 12.5 ug/ml after 24 hrs; conditions: ATCC 10231, 24 h; in short: as §3
Cryptococcus neoformans [46] = experiment: Antimicrobial activity against Cryptococcus neoformans IM 031631 isolate at 25 ug/ml after 48 hrs; in short: as §2
Candida parapsilosis [47] = experiment: Antimicrobial activity against Candida parapsilosis C124 isolate at 50 ug/ml after 24 hrs; conditions: Lodderomyces parapsilosis; in short: as §2
Candida albicans [48] = experiment: Antimicrobial activity against Candida albicans ATCC 10231 at 100 ug/ml after 24 hrs; conditions: ATCC 10231, 24 h; in short: as §3

`Cc1cc(-c2ccncc2)nc2ccccc12` gave an inhibition at 12.5 µg/mL (Cryptococcus neoformans [1]) of 20%, an inhibition at 50 µg/mL (Cryptococcus neoformans [2]) of 80% and an inhibition at 6.25 µg/mL (Cryptococcus neoformans [3]) of 12%. It also gave an inhibition at 6.25 µg/mL (Candida albicans [4]) of 19%, an inhibition at 100 µg/mL (Candida albicans [5]) of 84% and an inhibition at 6.25 µg/mL (Cryptococcus neoformans [6]) of 83%. The inhibition at 25 µg/mL (Candida albicans [7]) was 0%, the inhibition at 6.25 µg/mL (Cryptococcus neoformans [8]) was 4% and the inhibition at 6.25 µg/mL (Cryptococcus neoformans [9]) was 12%. It also gave an inhibition at 50 µg/mL (Pichia kudriavzevii [10]) of 3%, an inhibition at 25 µg/mL (Cryptococcus neoformans [11]) of 100% and an inhibition at 50 µg/mL (Cryptococcus neoformans [12]) of 87%. It also gave an inhibition at 25 µg/mL (Candida tropicalis [13]) of 60%, an inhibition at 25 µg/mL (Nakaseomyces glabratus [14]) of 4% and an inhibition at 25 µg/mL (Cryptococcus neoformans [15]) of 78%. It also gave an inhibition at 25 µg/mL (Cryptococcus neoformans [16]) of 53%, an inhibition at 6.25 µg/mL (Candida parapsilosis [17]) of 0% and an inhibition at 6.25 µg/mL (Pichia kudriavzevii [18]) of 0%. The inhibition at 100 µg/mL (Candida parapsilosis [19]) was 55%, the inhibition at 25 µg/mL (Candida albicans [20]) was 0% and the inhibition at 6.25 µg/mL (Cryptococcus neoformans [21]) was 0%. It also gave an inhibition at 12.5 µg/mL (Candida parapsilosis [22]) of 0%, an inhibition at 50 µg/mL (Candida albicans [23]) of 73% and an inhibition at 50 µg/mL (Candida albicans [24]) of 82%. The inhibition at 6.25 µg/mL (Candida albicans [25]) was 0%, the inhibition at 12.5 µg/mL (Cryptococcus neoformans [26]) was 90.5% and the inhibition at 25 µg/mL (Candida albicans [27]) was 48%. The inhibition at 50 µg/mL (Candida tropicalis [28]) was 75%, the inhibition at 25 µg/mL (Pichia kudriavzevii [29]) was 0% and the inhibition at 6.25 µg/mL (Cryptococcus neoformans [30]) was 68%. The inhibition at 50 µg/mL (Nakaseomyces glabratus [31]) was 4%, the inhibition at 6.25 µg/mL (Cryptococcus neoformans [32]) was 0% and the inhibition at 25 µg/mL (Cryptococcus neoformans [33]) was 12%. For the same molecule, the inhibition at 100 µg/mL (Cryptococcus neoformans [34]) was 97%, the inhibition at 100 µg/mL (Cryptococcus neoformans [35]) was 45% and the inhibition at 50 µg/mL (Cryptococcus neoformans [36]) was 34%. For the same molecule, the inhibition at 12.5 µg/mL (Candida albicans [37]) was 0%, the inhibition at 12.5 µg/mL (Pichia kudriavzevii [38]) was 0% and the inhibition at 6.25 µg/mL (Cryptococcus neoformans [39]) was 0%. It also gave an inhibition at 100 µg/mL (Candida tropicalis [40]) of 100%, an inhibition at 100 µg/mL (Candida albicans [41]) of 88% and an inhibition at 100 µg/mL (Cryptococcus neoformans [42]) of 74%. For the same molecule, the inhibition at 12.5 µg/mL (Cryptococcus neoformans [43]) was 76%, the inhibition at 100 µg/mL (Cryptococcus neoformans [44]) was 100% and the inhibition at 12.5 µg/mL (Candida albicans [45]) was 41%. For the same molecule, the inhibition at 25 µg/mL (Cryptococcus neoformans [46]) was 57%, the inhibition at 50 µg/mL (Candida parapsilosis [47]) was 5% and the inhibition at 100 µg/mL (Candida albicans [48]) was 100%.

`c1ccc(-c2ccc3ccccc3n2)cc1` [2-PHENYLQUINOLINE] gave an inhibition at 12.5 µg/mL (Cryptococcus neoformans [1]) of 0%, an inhibition at 50 µg/mL (Cryptococcus neoformans [2]) of 34% and an inhibition at 6.25 µg/mL (Cryptococcus neoformans [3]) of 0%. It also gave an inhibition at 6.25 µg/mL (Candida albicans [4]) of 0%, an inhibition at 6.25 µg/mL (Cryptococcus neoformans [6]) of 0% and an inhibition at 6.25 µg/mL (Cryptococcus neoformans [8]) of 0%. It also gave an inhibition at 6.25 µg/mL (Cryptococcus neoformans [9]) of 0%, an inhibition at 25 µg/mL (Cryptococcus neoformans [11]) of 77% and an inhibition at 50 µg/mL (Cryptococcus neoformans [12]) of 77%. The inhibition at 25 µg/mL (Cryptococcus neoformans [15]) was 10%, the inhibition at 25 µg/mL (Cryptococcus neoformans [16]) was 35% and the inhibition at 6.25 µg/mL (Cryptococcus neoformans [21]) was 0%. It also gave an inhibition at 50 µg/mL (Candida albicans [23]) of 0%, an inhibition at 12.5 µg/mL (Cryptococcus neoformans [26]) of 32% and an inhibition at 6.25 µg/mL (Cryptococcus neoformans [30]) of 0%. It also gave an inhibition at 6.25 µg/mL (Cryptococcus neoformans [32]) of 0%, an inhibition at 25 µg/mL (Cryptococcus neoformans [33]) of 13% and an inhibition at 100 µg/mL (Cryptococcus neoformans [34]) of 45%. For the same molecule, the inhibition at 100 µg/mL (Cryptococcus neoformans [35]) was 50%, the inhibition at 50 µg/mL (Cryptococcus neoformans [36]) was 29% and the inhibition at 6.25 µg/mL (Cryptococcus neoformans [39]) was 0%. The inhibition at 100 µg/mL (Cryptococcus neoformans [42]) was 99%, the inhibition at 12.5 µg/mL (Cryptococcus neoformans [43]) was 7% and the inhibition at 100 µg/mL (Cryptococcus neoformans [44]) was 100%. It also gave an inhibition at 12.5 µg/mL (Candida albicans [45]) of 0%, an inhibition at 25 µg/mL (Cryptococcus neoformans [46]) of 15% and an inhibition at 100 µg/mL (Candida albicans [48]) of 0%.
